Laboratory results reported in ChEMBL document CHEMBL1156154, “Heterocyclic fused pyridone carboxylic acid M(1) positive allosteric modulators” (Bioorg Med Chem Lett, 2010).
The source made the active and inactive calls. No cut-off for these calls is given here.

What was measured:
Cerebrospinal fluid = experiment: Drug level in Sprague-Dawley rat CSF at 10 mg/kg, po; type: ADME, organism-based; set-up: dose 10 mg/kg, route oral; conditions: in vivo, read-out: Drug uptake
[1] = molecular target: T1, Muscarinic acetylcholine receptor M4 (Homo sapiens) (UniProt P08173); experiment: Positive allosteric modulator activity at human muscarinic M4 receptor expressed in CHO cells assessed as effect on acetylcholine-induced intracellular calcium mobilization by FLIPR assay; type: functional, cell-based
T1 sequence (whole entry): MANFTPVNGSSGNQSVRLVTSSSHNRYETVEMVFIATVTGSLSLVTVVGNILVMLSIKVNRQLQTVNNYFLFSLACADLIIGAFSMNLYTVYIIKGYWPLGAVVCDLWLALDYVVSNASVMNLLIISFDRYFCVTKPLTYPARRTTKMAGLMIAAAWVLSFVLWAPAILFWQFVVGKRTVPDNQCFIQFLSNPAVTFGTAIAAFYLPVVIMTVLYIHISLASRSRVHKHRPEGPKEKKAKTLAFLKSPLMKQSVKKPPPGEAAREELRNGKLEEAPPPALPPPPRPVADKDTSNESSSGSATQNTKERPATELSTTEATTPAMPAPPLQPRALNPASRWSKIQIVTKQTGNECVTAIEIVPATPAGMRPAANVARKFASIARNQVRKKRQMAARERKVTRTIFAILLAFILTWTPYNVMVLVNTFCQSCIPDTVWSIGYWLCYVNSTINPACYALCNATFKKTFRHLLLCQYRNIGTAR

[2] = Ratio of drug level in CSF to fraction unbound in plasma in rat; type: ADME; conditions: in vivo
Procedure, shortened: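 Sprague–Dawley rats dosed orally at 10 mg/kg in 0.5% methocel. CSF level divided by unbound plasma level. Unbound fraction comes from rat plasma protein binding by equilibrium dialysis.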

[3] = Ratio of drug level in brain to plasma in Sprague-Dawley rat at 10 mg/kg, po; type: ADME, organism-based; set-up: dose 10 mg/kg, route oral
Rattus norvegicus = experiment: Plasma concentration in Sprague-Dawley rat at 10 mg/kg, po; type: ADME, organism-based; set-up: dose 10 mg/kg, route oral; conditions: in vivo
[4] = Plasma protein binding in human serum by equilibrium dialysis method
[5] = molecular target: T2, Muscarinic acetylcholine receptor M2 (Homo sapiens) (UniProt P08172); experiment: Positive allosteric modulator activity at human muscarinic acetylcholine M2 receptor expressed in CHO cells assessed as effect on acetylcholine-induced intracellular calcium mobilization by FLIPR assay; type: functional, cell-based
T2 sequence (whole entry): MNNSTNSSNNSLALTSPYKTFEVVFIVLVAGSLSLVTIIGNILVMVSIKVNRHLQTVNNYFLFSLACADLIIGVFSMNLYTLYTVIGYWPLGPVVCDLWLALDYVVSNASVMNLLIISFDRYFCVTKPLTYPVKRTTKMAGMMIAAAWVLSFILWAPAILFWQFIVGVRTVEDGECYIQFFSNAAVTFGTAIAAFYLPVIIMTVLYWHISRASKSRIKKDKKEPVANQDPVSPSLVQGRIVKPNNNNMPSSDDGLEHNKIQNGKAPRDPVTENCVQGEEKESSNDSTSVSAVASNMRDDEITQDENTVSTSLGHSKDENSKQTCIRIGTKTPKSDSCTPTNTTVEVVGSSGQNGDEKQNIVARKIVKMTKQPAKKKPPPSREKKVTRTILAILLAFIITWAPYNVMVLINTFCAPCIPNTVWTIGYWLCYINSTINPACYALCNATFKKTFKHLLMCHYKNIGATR

[6] = molecular target: T3, Muscarinic acetylcholine receptor M1 (Homo sapiens) (UniProt P11229); experiment: Positive allosteric modulator activity at human muscarinic M1 receptor expressed in CHO cells assessed as effect on acetylcholine-induced intracellular calcium mobilization by FLIPR assay; type: functional, cell-based
T3 sequence (whole entry): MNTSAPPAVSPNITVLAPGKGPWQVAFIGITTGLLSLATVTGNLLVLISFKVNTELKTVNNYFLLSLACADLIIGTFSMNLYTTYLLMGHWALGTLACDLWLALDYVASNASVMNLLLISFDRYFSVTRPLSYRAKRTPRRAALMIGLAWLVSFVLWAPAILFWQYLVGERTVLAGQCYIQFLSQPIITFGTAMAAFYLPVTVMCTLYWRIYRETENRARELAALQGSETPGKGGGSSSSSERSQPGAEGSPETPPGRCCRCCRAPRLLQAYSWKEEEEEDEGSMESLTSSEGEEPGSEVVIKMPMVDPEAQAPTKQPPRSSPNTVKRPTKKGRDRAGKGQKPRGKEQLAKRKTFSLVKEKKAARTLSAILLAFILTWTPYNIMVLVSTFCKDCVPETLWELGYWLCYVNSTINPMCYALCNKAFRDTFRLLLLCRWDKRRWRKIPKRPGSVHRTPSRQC
Procedure, shortened: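 CHO cells expressing human M1 were run with an EC20 concentration of acetylcholine. Calcium mobilization was read on a FLIPR384. Potency is reported as the inflection point. Percent max is the compound plus EC20 ACh response relative to the maximal acetylcholine effect.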

[7] = Plasma protein binding in rat serum by equilibrium dialysis method
Brain = experiment: Drug level in Sprague-Dawley rat brain at 10 mg/kg, po; type: ADME, organism-based; set-up: dose 10 mg/kg, route oral; conditions: in vivo, read-out: Drug uptake
[8] = molecular target: Muscarinic acetylcholine receptor M3 (Homo sapiens) (UniProt P20309); experiment: Positive allosteric modulator activity at human muscarinic M3 receptor expressed in CHO cells assessed as effect on acetylcholine-induced intracellular calcium mobilization by FLIPR assay; type: functional, cell-based
[9] = Bioavailability in rat at 10 mg/kg, po and 2 mg/kg, iv; type: ADME, organism-based; conditions: in vivo
Procedure, shortened: (§1)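 Rat pharmacokinetics, oral dosing at 10 mpk and intravenous dosing at 2 mpk. Bioavailability, half-life and clearance derived from these profiles.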

[10] = Ratio of drug level in CSF to fraction unbound in plasma in P-glycoprotein deficient mouse; type: ADME; conditions: in vivo
Procedure, shortened: (§2)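 CF-1 wild-type and P-gp knockout mice were dosed, and plasma and CSF were taken 30 min later. The CSF to unbound plasma ratio was then calculated.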

[11] = Clearance in rat at 10 mg/kg, po and 2 mg/kg, iv; type: ADME, organism-based; conditions: in vivo; procedure, shortened: as §1
[12] = Half life in rat at 10 mg/kg, po and 2 mg/kg, iv; type: ADME, organism-based; conditions: in vivo; procedure, shortened: as §1
Mus musculus = species: Mus musculus; experiment: Effect on behavioral activity in mouse contextual fear conditioning model assessed as episodic memory; type: functional, organism-based
[13] = Ratio of drug level in CSF to fraction unbound in plasma in CF-1 mouse; type: ADME; conditions: in vivo; procedure, shortened: as §2

Muscarinic acetylcholine receptor M3 (Homo sapiens), sequence (P20309 whole entry, looked up): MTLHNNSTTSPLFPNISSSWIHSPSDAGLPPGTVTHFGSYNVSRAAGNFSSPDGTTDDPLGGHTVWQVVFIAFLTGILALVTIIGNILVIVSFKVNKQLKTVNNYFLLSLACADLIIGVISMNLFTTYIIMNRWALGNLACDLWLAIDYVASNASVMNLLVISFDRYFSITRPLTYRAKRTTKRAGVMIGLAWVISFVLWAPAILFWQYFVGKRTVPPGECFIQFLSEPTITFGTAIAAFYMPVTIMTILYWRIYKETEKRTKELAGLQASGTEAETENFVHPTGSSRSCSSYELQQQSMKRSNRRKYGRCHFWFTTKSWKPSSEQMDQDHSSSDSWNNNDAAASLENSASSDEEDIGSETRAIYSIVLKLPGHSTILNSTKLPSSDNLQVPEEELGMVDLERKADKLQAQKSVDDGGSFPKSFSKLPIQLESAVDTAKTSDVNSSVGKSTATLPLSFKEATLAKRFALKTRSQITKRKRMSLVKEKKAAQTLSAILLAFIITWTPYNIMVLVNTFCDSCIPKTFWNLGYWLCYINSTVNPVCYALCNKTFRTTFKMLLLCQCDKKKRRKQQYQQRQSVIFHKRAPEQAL

concentration (Cerebrospinal fluid) [nM] | Activity [1] | Ratio [2] | Kp [3] | concentration (Rattus norvegicus) [nM] | fraction unbound [4] | Activity [5] | IP [6] [µM] | fraction unbound [7] | concentration (Brain) [nM] | Activity [8] | bioavailability [9] [%] | Ratio [10] | clearance [11] [mL/min/kg] | half-life [12] [h] | Ratio [13] | Structure (SMILES) | Activity (Mus musculus)
24 | inactive | 0.03 | 0.15 | 78500 | 0.125 | inactive | 0.25 | 0.011 | 1200 | inactive | – | – | – | – | – | Cc1ccn(-c2ccc(Cn3cc(C(=O)O)c(=O)c4ccncc43)cc2)n1 | –
42 | inactive | 0.05 | 0.02 | 9420 | 0.279 | inactive | 0.34 | 0.094 | 159 | inactive | – | – | – | – | – | Cn1cc(-c2ccc(Cn3cc(C(=O)O)c(=O)c4sccc43)nc2)cn1 | –
123 | inactive | 0.21 | 0.07 | 4240 | 0.14 | inactive | 0.52 | 0.132 | 316 | inactive | 33 | 0.16 | 6.8 | 3.7 | 0.05 | O=C(O)c1cn(Cc2ccc(-n3cccn3)cc2)c2ccsc2c1=O | inactive
